Assay results gathered from unrelated publications.
Cell line: NCI-H226
Effect on: cell growth or viability

| SMILES | assay | setting | quantity | result |
| --- | --- | --- | --- | --- |
| CCCCC/C=C/C(=O)CCc1ccc(O)c(OC)c1 | SRB | – | IC50 | 18 µM |
| Cc1cc(C)n(C(=S)[S][Au][PH](CCCCCC[PH]([Au][S]C(=S)n2nc(C)cc2C)(c2ccccc2)c2ccccc2)(c2ccccc2)c2ccccc2)n1 | SRB | – | GI50 | 2.52 µM |
| O=C1NCCc2[nH]c(-c3ccncc3)cc21 | – | – | IC50 | > 10 µM |
| CCCCC[C@H](O)CC(=O)CCc1ccc(O)c(OC)c1 | SRB | – | IC50 | 145 µM |
| CCc1n(Cc2ccc3ccccc3n2)cc[n+]1Cc1ccc2ccccc2c1 | SRB | – | TGI | 4.87 µM |
| COc1ccccc1/C=C/C(=O)c1ccc(OC)c(S(N)(=O)=O)c1 | SRB | 48 h | GI50 | 4 µM |
| c1ccc(-c2n(Cc3ccc4ccccc4c3)cc[n+]2Cc2ccc3ccccc3c2)cc1 | SRB | – | TGI | 2.97 µM |
| COc1ccc(C(=O)/C=C/c2cc3c(cc2Br)OCO3)cc1S(N)(=O)=O | SRB | 10 µM | inhibition | 87% |
| COc1ccc(-c2ccc(-c3ccc(C(=N)N)nc3)s2)cc1Cl | SRB | – | GI50 | 1.92 µM |
| COc1cccc(Oc2ccccc2NC(=O)CNC(=O)c2cccc3ccccc23)c1 | SRB | 48 h | GI50 | 2.51 µM |
| COc1cc(-c2ccc(-c3ccc(C(=N)N)nc3)s2)cc(OC)c1OC | SRB | – | GI50 | 10.8 µM |
| COc1ccc(C(=O)/C=C/c2cccc(Cl)c2)cc1S(N)(=O)=O | SRB | 48 h | GI50 | 2.8 µM |
| CCCc1n(Cc2ccc3ccccc3n2)cc[n+]1Cc1ccc2ccccc2n1 | SRB | – | TGI | 34.8 µM |
| COc1ccc(C(=O)/C=C/c2ccc3ccccc3c2)cc1S(N)(=O)=O | SRB | 48 h | GI50 | 2.3 µM |
| c1ccc2cc(Cn3cc[n+](Cc4ccc5ccccc5c4)c3)ccc2c1 | SRB | – | TGI | 14.3 µM |
| COc1ccc(C(=O)/C=C/c2cccc(Br)c2)cc1S(N)(=O)=O | SRB | 10 µM | inhibition | 83% |
| NC(=O)c1cc(Cl)ccc1NC(=O)COc1ccccc1 | SRB | – | GI50 | > 100 µM |
